According to paper PMC7948434 (ACS Omega, 2021):
Positions of bridges follow the written chain, without caps; N, C: chain ends. Residues, ends and D or L forms follow the SMILES beside them. No end group written: not given here.

B1: N36 peptide derived from HIV-1 JR-FL gp41 (peptide)
chain: SGIVQQQNNLLRAIEAQQRMLQLTVWGIKQLQARVL
B2: fejerlectin (peptide)
peptide: RLCYMVLPCP
modifications: disulfide 3-9 (inferred)

Experiments:
[1] = test system: gp41 6-HB (N36 and C34 peptides); experiment: ELISA for inhibiting gp41 6-HB formation; assay type: biochemical, HIV-1; conditions: read-out: IC50, gp41 6-HB formation; 2 μM N36, 2 μM C34, 37 °C, ELISA 450 nm; mean ± SD, n = 3
How it was run: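 2 μM N36 was preincubated with the test compound (5–50 μM) at 37 °C for 30 min, then with 2 μM C34 at 37 °C for another 30 min. The mixture went onto plates coated with 2 μg/mL rabbit anti-6-HB IgG. Detection used 1 μg/mL NC-1 mAb, biotin-anti-mouse IgG, streptavidin-HRP and TMB, stopped with 1 M H2SO4, read at A450. Mean ± SD, n = 3.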

[2] = test system: HIV-1SF162, HIV-1NL4-3, and HIV-1_81A and NL4-3; experiment: time-of-addition assay, results in words for the viruses together; assay type: cell-based; conditions: AZT 45 nM, maraviroc 24 nM, AMD3100 50 nM
How it was run: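 TZM-bl cells (5 × 10^5/mL) were infected with HIV-1NL4-3, HIV-1SF162 or HIV-1 81A/NL4-3 at 100 TCID50 at 37 °C. Test compound (added as 25 μM) or control was introduced at 0, 0.5, 1, 2, 4, 6, 8 or 24 h post-infection. Medium was replaced at 24 h, and supernatant p24 antigen was measured at 48 h. Mean ± SD, n = 3.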

TZM-bl cells = experiment: cytotoxicity in vitro; assay type: cell-based; conditions: MTT, 48 h, 1 to 1000 μM, mean ± SD, n = 3
How it was run: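 TZM-bl cells, 2 × 10^4/well in DMEM with 10% FBS and 1% penicillin/streptomycin, were cultured 24 h, then exposed to the test compound (1–1000 μM) for 48 h. MTT (0.5 mg/mL) was applied for 4 h, and formazan was dissolved in DMSO and read at 570 nm. CC50 was computed from the dose series. Mean ± SD, n = 3.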

[3] = serum stability, HA activity after incubation in human serum; assay type: in vitro ADME; conditions: 3 h; method: human serum at 37 °C, read-out HA titer
How it was run: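 Test compound was held in human serum at 37 °C for 0–4 h before HA titration. Mouse erythrocytes were washed in Alsever's solution and used as a 2% (v/v) suspension in PBS pH 7.5. Twofold serial dilutions were made in V-bottom plates, with PBS as negative control. Titer is the reciprocal of the lowest concentration giving HA. Repeated at least three times.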

HIV-1SF162 = conditions: 1SF162, 48 h
[4] = test system: HIV-1HXB2 pseudotyped virus; conditions: 72 h
HIV-1NL4-3 = conditions: 1NL4-3, 48 h
HIV-1_81A and NL4-3 = conditions: 1 81A and NL4-3, 48 h
[5] = test system: HIV-1JR-FL pseudotyped virus; conditions: 72 h
gp41 = conditions: cited from earlier work
HIV-1 = conditions: cited from earlier work
fejerlectin = target: B2; experiment: SPR
[6] = target: B1; experiment: ELISA

With `COc1ccc(S(=O)(=O)O)cc1N=Nc1c(S(=O)(=O)O)cc2cc(Nc3nc(Nc4ccccc4)nc(Nc4cc(C)c(N=Nc5cc(S(=O)(=O)O)cc6cc(S(=O)(=O)O)cc(O)c56)cc4OC)n3)ccc2c1O` [ADS-J1] as the molecule, how does the IC50 [1] read?
The IC50 was 1530 ± 480 nM.

With `c1cc(CN2CCCNCCNCCCNCC2)ccc1CN1CCCNCCNCCCNCC1` [AMD3100] as the molecule, how does the “anti-HIV activity when added 8 h after infection” value (from here on “anti-HIV activity when added 8 h”) [2] read?
The value was “significantly decreased 8 h after infection”.

With `Cc1cn([C@H]2C[C@H](N=[N+]=[N-])[C@@H](CO)O2)c(=O)[nH]c1=O` [AZT, zidovudine] as the molecule, how does the “anti-HIV activity when added 8 h” value [2] read?
The value was “still had high antiviral activity when added 8 h after infection”.

Which CC50 (TZM-bl cells) does the source give for `CSCC[C@@H]1NC(=O)[C@H](Cc2ccc(O)cc2)NC(=O)[C@@H](NC(=O)[C@H](CC(C)C)NC(=O)[C@@H](N)CCCNC(=N)N)CSSC[C@@H](C(=O)N2CCC[C@H]2C(=O)O)NC(=O)[C@@H]2CCCN2C(=O)[C@H](CC(C)C)NC(=O)[C@H](C(C)C)NC1=O` [fejerlectin, RLCYMVLPCP] (H-RLCYMVLPCP-OH; disulfide 3-9) here?
Its CC50 is 182490 ± 9350 nM.

What about the “stability of HA activity in human plasma” value [3] of the same molecule?
The value was “stable for 3 h in human plasma”.

And the IC50 (HIV-1SF162)?
The IC50 was 2170 ± 1030 nM.

And the EC50 [4]?
Its EC50 is 9630 ± 2300 nM.

What about the IC50 (HIV-1NL4-3) of the same molecule?
Its IC50 is 1430 ± 340 nM.

And the IC50 (HIV-1_81A and NL4-3)?
The IC50 was 2800 ± 370 nM.

What about the EC50 [5] of the same molecule?
Its EC50 is 4200 ± 960 nM.

Which “HIV-1 entry/fusion inhibition via gp41 NHR” value (gp41) does the source give for `O=C(CCc1ccc(O)cc1)c1c(O)cc(O[C@@H]2O[C@H](CO)[C@@H](O)[C@H](O)[C@H]2O)cc1O` [trilobatin] here?
The value was “inhibited HIV-1 entry/fusion by binding the gp41 NHR region and blocking the formation of fusion-active 6-HB”.

With caerin 1.1 as the molecule, how does the “suppression of HIV proliferation” value (HIV-1) read?
The value was “suppress HIV proliferation by direct inactivation”.

For maraviroc, which “anti-HIV activity when added 8 h” value [2] is on record?
The value was “significantly decreased 8 h after infection”.

Which “protection of cells from HIV-1 infection” value (HIV-1) does the source give for retrocyclin-1 here?
Its value is “protect cells from HIV-1 infection by binding with high affinity to gp120, CD4, and galactosylceramide”.

Which “anti-HIV-1 activity by inhibiting 6-HB formation” value (gp41) does the source give for sifuvirtide here?
Its value is “potent anti-HIV-1 activity by inhibiting 6-HB formation”.

Which Kd (fejerlectin) does the source give for B1 here?
Its Kd is 466000 nM.

For B2, which IC50 [6] is on record?
Its IC50 is 2610 nM.
